# In ChEMBL document CHEMBL4689842, “EUbOPEN Chemogenomics Library wave 1” (2021):
# Test system: Fibroblast
# Assay: Multiplex assay against human fibroblast
# Type: toxicity, cell-based
# Summary of the method: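 At seeding, live cells were stained with Hoechst33342, BioTracker Green Microtubule Cytoskeleton Dye, MitoTracker Red and Annexin V Alexa Fluor 680. After compound addition they were imaged on a CQ1 microscope at 37°C and 5% CO2, and CellPathfinder machine-learning gating sorted them into Hoechst high-intensity objects or normal cells, with normal cells further split into healthy, pyknosed or fragmented nuclei and pyknosed cells into mitotic or apoptotic. Tubulin, mitochondrial-mass and membrane-permeability phenotypes are given as per cents of cells with healthy nuclei.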
# [1] = 12 h, 1 µM, compound concentration 1 uM, replicate 1
# [2] = 12 h, 1 µM, compound concentration 1 uM, replicate 2
# [3] = 12 h, 10 µM, compound concentration 10 uM, replicate 1
# [4] = 12 h, 10 µM, compound concentration 10 uM, replicate 2
# [5] = 24 h, 1 µM, compound concentration 1 uM, replicate 1
# [6] = 24 h, 1 µM, compound concentration 1 uM, replicate 2
# [7] = 24 h, 10 µM, compound concentration 10 uM, replicate 1
# [8] = 24 h, 10 µM, compound concentration 10 uM, replicate 2
# [9] = 48 h, 1 µM, compound concentration 1 uM, replicate 1
# [10] = 48 h, 1 µM, compound concentration 1 uM, replicate 2
# [11] = 48 h, 10 µM, compound concentration 10 uM, replicate 1
# [12] = 48 h, 10 µM, compound concentration 10 uM, replicate 2
structure (smiles),measurement,setting,value
CN1CCN(c2ccc(OC(F)(F)F)c(Nc3ncc4c(n3)-c3c(c(C(N)=O)nn3CCO)CC4)c2)CC1 [ONVANSERTIB],Population Apoptotic (%),[1],63%
same,Population Fragmented Nuclei (%),[1],23%
same,Population Healthy Nuclei (%),[1],35%
same,Population Hoechst High Intensity Objects (%),[1],19%
same,Population Membrane Permeable-Phenotype (%),[1],29%
same,Population Mitochondria Different-Phenotype (%),[1],10%
same,Population Mitotic Cells (%),[1],36%
same,Population Normal (%),[1],80%
same,Population Pyknosed Nuclei (%),[1],40%
same,Population Tubulin-Different-Phenotype (%),[1],41%
same,Total Cell Count,[1],168
same,Population Apoptotic (%),[2],25%
same,Population Fragmented Nuclei (%),[2],11%
same,Population Healthy Nuclei (%),[2],80%
same,Population Hoechst High Intensity Objects (%),[2],14%
same,Population Membrane Permeable-Phenotype (%),[2],0%
same,Population Mitochondria Different-Phenotype (%),[2],14%
same,Population Mitotic Cells (%),[2],75%
same,Population Normal (%),[2],85%
same,Population Pyknosed Nuclei (%),[2],7%
same,Population Tubulin-Different-Phenotype (%),[2],16%
same,Total Cell Count,[2],66
same,Population Apoptotic (%),[3],68%
same,Population Fragmented Nuclei (%),[3],34%
same,Population Healthy Nuclei (%),[3],36%
same,Population Hoechst High Intensity Objects (%),[3],15%
same,Population Membrane Permeable-Phenotype (%),[3],3%
same,Population Mitochondria Different-Phenotype (%),[3],9%
same,Population Mitotic Cells (%),[3],32%
same,Population Normal (%),[3],84%
same,Population Pyknosed Nuclei (%),[3],29%
same,Population Tubulin-Different-Phenotype (%),[3],64%
same,Population Apoptotic (%),[4],40%
same,Population Fragmented Nuclei (%),[4],9%
same,Population Healthy Nuclei (%),[4],78%
same,Population Hoechst High Intensity Objects (%),[4],19%
same,Population Membrane Permeable-Phenotype (%),[4],0%
same,Population Mitochondria Different-Phenotype (%),[4],84%
same,Population Mitotic Cells (%),[4],60%
same,Population Normal (%),[4],80%
same,Population Pyknosed Nuclei (%),[4],12%
same,Population Tubulin-Different-Phenotype (%),[4],78%
same,Total Cell Count,[4],61
same,Population Apoptotic (%),[5],53%
same,Population Fragmented Nuclei (%),[5],25%
same,Population Healthy Nuclei (%),[5],41%
same,Population Hoechst High Intensity Objects (%),[5],24%
same,Population Membrane Permeable-Phenotype (%),[5],25%
same,Population Mitochondria Different-Phenotype (%),[5],7%
same,Population Mitotic Cells (%),[5],46%
same,Population Normal (%),[5],75%
same,Population Pyknosed Nuclei (%),[5],33%
same,Population Tubulin-Different-Phenotype (%),[5],61%
same,Total Cell Count,[5],165
same,Population Apoptotic (%),[6],57%
same,Population Fragmented Nuclei (%),[6],21%
same,Population Healthy Nuclei (%),[6],65%
same,Population Hoechst High Intensity Objects (%),[6],5%
same,Population Membrane Permeable-Phenotype (%),[6],5%
same,Population Mitochondria Different-Phenotype (%),[6],32%
same,Population Mitotic Cells (%),[6],42%
same,Population Normal (%),[6],94%
same,Population Pyknosed Nuclei (%),[6],13%
same,Population Tubulin-Different-Phenotype (%),[6],11%
same,Total Cell Count,[6],73
same,Population Apoptotic (%),[7],58%
same,Population Fragmented Nuclei (%),[7],39%
same,Population Healthy Nuclei (%),[7],37%
same,Population Hoechst High Intensity Objects (%),[7],18%
same,Population Membrane Permeable-Phenotype (%),[7],28%
same,Population Mitochondria Different-Phenotype (%),[7],0%
same,Population Mitotic Cells (%),[7],41%
same,Population Normal (%),[7],81%
same,Population Pyknosed Nuclei (%),[7],23%
same,Population Tubulin-Different-Phenotype (%),[7],66%
same,Total Cell Count,[7],127
same,Population Apoptotic (%),[8],40%
same,Population Fragmented Nuclei (%),[8],11%
same,Population Healthy Nuclei (%),[8],77%
same,Population Hoechst High Intensity Objects (%),[8],16%
same,Population Membrane Permeable-Phenotype (%),[8],5%
same,Population Mitochondria Different-Phenotype (%),[8],82%
same,Population Mitotic Cells (%),[8],60%
same,Population Normal (%),[8],83%
same,Population Pyknosed Nuclei (%),[8],11%
same,Population Tubulin-Different-Phenotype (%),[8],55%
same,Total Cell Count,[8],55
same,Population Apoptotic (%),[9],53%
same,Population Fragmented Nuclei (%),[9],38%
same,Population Healthy Nuclei (%),[9],37%
same,Population Hoechst High Intensity Objects (%),[9],21%
same,Population Membrane Permeable-Phenotype (%),[9],25%
same,Population Mitochondria Different-Phenotype (%),[9],6%
same,Population Mitotic Cells (%),[9],46%
same,Population Normal (%),[9],78%
same,Population Pyknosed Nuclei (%),[9],24%
same,Population Tubulin-Different-Phenotype (%),[9],65%
same,Total Cell Count,[9],146
same,Population Apoptotic (%),[10],40%
same,Population Fragmented Nuclei (%),[10],25%
same,Population Healthy Nuclei (%),[10],68%
same,Population Hoechst High Intensity Objects (%),[10],17%
same,Population Membrane Permeable-Phenotype (%),[10],13%
same,Population Mitochondria Different-Phenotype (%),[10],1%
same,Population Mitotic Cells (%),[10],60%
same,Population Normal (%),[10],82%
same,Population Pyknosed Nuclei (%),[10],5%
same,Population Tubulin-Different-Phenotype (%),[10],23%
same,Population Apoptotic (%),[11],50%
same,Population Fragmented Nuclei (%),[11],46%
same,Population Healthy Nuclei (%),[11],40%
same,Population Hoechst High Intensity Objects (%),[11],23%
same,Population Membrane Permeable-Phenotype (%),[11],19%
same,Population Mitochondria Different-Phenotype (%),[11],9%
same,Population Mitotic Cells (%),[11],50%
same,Population Normal (%),[11],76%
same,Population Pyknosed Nuclei (%),[11],13%
same,Population Tubulin-Different-Phenotype (%),[11],69%
same,Total Cell Count,[11],136
same,Population Fragmented Nuclei (%),[12],37%
same,Population Healthy Nuclei (%),[12],58%
same,Population Hoechst High Intensity Objects (%),[12],20%
same,Population Membrane Permeable-Phenotype (%),[12],7%
same,Population Mitochondria Different-Phenotype (%),[12],4%
same,Population Normal (%),[12],79%
same,Population Pyknosed Nuclei (%),[12],4%
same,Population Tubulin-Different-Phenotype (%),[12],73%
same,Total Cell Count,[12],241
